Experimental data collected from several papers.
Protocols differ between the studies behind these lines.
ACHE: Acetylcholinesterase (ACHE, Homo sapiens, UniProt P22303)

Compound | target | effect on | mode | method | concentration | measurement | value
COc1cc(/C=C/C(=O)O)ccc1OCc1cn(CC(=O)Nc2ccccc2C)nn1 | ACHE | enzyme activity | inhibitor | Ellman | 40 µM | inhibition | 30.9%
CCCCC(=O)Nc1ccc(-c2ccc3ncn(CCC)c(=O)c3c2)cn1 | Serine/threonine-protein kinase PknB (pknB, Mycobacterium tuberculosis, UniProt P9WI81) | binding | – | competition with immobilised ligand | 0.5 µM | remaining binding | 100%
C1CO1.C=O.CC(C)(C)CC(C)(C)c1ccc(O)cc1 | Mitogen-activated protein kinase 3 (MAPK3, Homo sapiens, UniProt P27361) | enzyme activity | inhibitor | ADP detection | 10 µM | inhibition | 45.2%
CC(C)CC(=O)OC[C@H]1O[C@@](C#N)(c2ccc3c(N)ncnn23)[C@H](O)[C@@H]1O | ACHE | enzyme activity | inhibitor | – | 20 µM | inhibition | 3%
CCc1ccc(N2C(=O)/C(=C3/C(=O)N(C)c4ccc(Cl)cc43)NC2=S)cc1 | ACHE | enzyme activity | inhibitor | Ellman | 5 µM | inhibition | 84%
COc1cc(/C=C/C(=O)O)ccc1OCc1cn(CC(=O)Nc2ccccc2[N+](=O)[O-])nn1 | ACHE | enzyme activity | inhibitor | Ellman | 40 µM | inhibition | 22.1%
[2H]c1c([2H])c([C@]2([2H])CCCN2C(=O)C(C)(C)Oc2ccc3cn[nH]c3c2)c([2H])c([2H])c1C([2H])([2H])[2H] | Ephrin type-A receptor 2 (EPHA2, Homo sapiens, UniProt P29317) | binding | – | competition with immobilised ligand | 1 µM | remaining binding | 99%
CN1C(=O)/C(=N\Nc2ncc(-c3cc4ccccc4oc3=O)s2)c2cc(Cl)ccc21 | ACHE | enzyme activity | inhibitor | Ellman | 1 µM | inhibition | 90%
COc1cc(/C=C/C(=O)O)ccc1OCc1cn(CC(=O)Nc2ccc(C)cc2)nn1 | ACHE | enzyme activity | inhibitor | Ellman | 40 µM | inhibition | 46%
